In ChEMBL document CHEMBL4699431, “Design and synthesis of substituted (1-(benzyl)-1H-1,2,3-triazol-4-yl)(piperazin-1-yl)methanone conjugates: study on their apoptosis inducing ability and tubulin polymerization inhibition” (RSC Med Chem, 2020):
Activity calls are given as the source filed them. The calls are words filed in the database; no cut-off is given here.

How the values were obtained:
MCF7 = assay: Cytotoxicity against human MCF-7 cells assessed as reduction in cell viability incubated for 48 hrs by MTT assay; assay type: functional, cell-based; conditions: MCF7, 48 h
Procedure, shortened: (§1)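 Cells plated at 3000-4500 per well and treated after 24 h. DMSO stocks (20 mM) were diluted in medium to final DMSO <0.1%, twofold series […], 48 h. MTT (0.5 mg/mL) was added for 4 h, formazan dissolved in DMSO, absorbance read at 570 nm.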

NCI-H460 = assay: Cytotoxicity against human NCI-H460 cells assessed as reduction in cell viability incubated for 48 hrs by MTT assay; assay type: functional, cell-based; conditions: NCI-H460, 48 h; procedure, shortened: as §1
BT-474 [1] = assay: Induction of morphological changes in human BT-474 cells assessed as cell shrinkage incubated for 48 hrs by phase-contrast microscope method; assay type: functional, cell-based; conditions: dose microM 0.5-2.5, time 48.0 hrs
Procedure, shortened: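 Plated at 5×10^4 cells/well, dosed after 24 h at 0.5, 1 and 2.5 μM. After 48 h, morphology was examined and photographed under phase-contrast microscopy.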

BT-474 [2] = assay: Inhibition of clonogenicity in human BT-474 cells assessed as reduction in colony formation measured after 7 days by crystal violet staining; assay type: functional, cell-based; conditions: dose microM 0.5-2.5, time 7.0 day
Procedure, shortened: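 100 cells/well in 6-well plates; after overnight attachment, treated 12 h, then grown in fresh medium at 37 °C, 5% CO₂ with medium changed every 2 days. Colonies fixed and stained with 1% crystal violet in methanol for 3 h, counted by imaging, expressed as percent of untreated control.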

BT-474 [3] = assay: Cell cycle arrest in human BT-474 cells assessed as increase in accumulation in S phase at 1 uM by propidium iodide staining based flow cytometry(reference value: 2.22%); assay type: functional
Procedure, shortened: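 Seeded at 1 x 10⁵ cells/well, after 24 h serum-starved 6 h to synchronize, then returned to FBS-containing medium and treated at 0.5, 1 and 2.5 μM. Harvested cells were PBS-washed, fixed in ice-cold 70% ethanol, stained with propidium iodide (50 μg/mL) plus RNase A for 20 min at 37 °C in the dark. About 10,000 events analysed by flow cytometry.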

BT-474 [4] = assay: Induction of mitochondrial membrane potential loss in human BT-474 cells assessed as depolarized cell population (P2) at 0.5 uM incubated for 48 hrs by JC1 staining based flow cytometry (reference value: 0.48 %); assay type: functional
Procedure, shortened: (§2)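 Cells (1x10⁶/mL) adhered overnight, then exposed to 0.5, 1 and 2.5 μM for 48 h. Collected, PBS-washed, incubated with JC-1 dye (1 μM) for 30 min at 37 °C, washed twice, trypsinized, centrifuged and read by flow cytometry.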

BT-474 [5] = assay: Induction of apoptosis in human BT-474 cells assessed as chromatin damage at 0.5 to 2.5 uM incubated for 24 hrs by DAPI staining based DAPI staining based confocal microscopic analysis; assay type: functional, cell-based; conditions: dose microM 0.5-2.5, time 24.0 hrs
BT-474 [6] = assay: Induction of mitochondrial membrane potential loss in human BT-474 cells assessed as depolarized cell population (P1) at 0.5 uM incubated for 48 hrs by JC1 staining based flow cytometry (reference value: 98.09 %); assay type: functional; procedure, shortened: as §2
BT-474 [7] = assay: Induction of apoptosis in human BT-474 cells after 48 hrs by Annexin-V alexa fluor 488/PI staining based flow cytometry analysis; conditions: dose microM 0.5-2.5, time 48.0 hrs

SMILES: O=C(c1cn(Cc2cccc(Oc3ccccc3)c2)nn1)N1CCN(S(=O)(=O)c2ccc(Br)cc2)CC1
- IC50 (MCF7): 2.34 µM
- IC50 (NCI-H460): 4.88 µM
- Activity (BT-474 [1]): Active
- inhibition (BT-474 [2]): Dose-dependent effect
- Activity (BT-474 [3]): 5.85%
- Activity (BT-474 [4]): 50.48%
- Activity (BT-474 [5]): Active
- Activity (BT-474 [6]): 50.26%
- Activity (BT-474 [7]): Dose-dependent effect
